# Screens: PubChem BioAssay, several laboratories
# Sampled rows, rich in hits. Any-hit rate of the full collection: about 4.6%.
# Biofilm kill mix: mixture kills Candida albicans biofilm cells; C. albicans biofilm persisters + clotrimazole, fluorescence viability; primary screen in compound mixtures of four per well; inhibition, % at 7.6 µM; actives 0.02% (n = 120,000); AID 1242;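 active = inhibition above 30.3% in the primary screen of four-compound pools, then above 30% when the compound was retested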;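 also: compounds exposed to preformed 24 h biofilms for 48 h; 0% = untreated biofilm control and 100% = clotrimazole plus chlorhexidine kill blank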
#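 Test system: C. albicans biofilms. Buffer or medium: RPMI/MOPS medium, pH 7.0. Timing: 48 h compound exposure at 37 °C. Technique: Alamar Blue fluorescence. Evaluation: percent inhibition of biofilm viability.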
# WT yeast gro inh: growth inhibition of WT yeast, mitochondrial fusion screen; inhibition, % at 10 µM; actives 2.1% (n = 190,000); mitochondrial fusion phenotypic screen, WT strain; in the data active = inhibition above about 58%; tested in S. cerevisiae
# Hck Nef HTS: inhibitors of human Hck kinase activated by Nef; AID 463187; actives 0.68% (n = 220,000); Recombinant Hck-YEEI plus Nef, Z-Lyte FRET kinase assay; inhibition, % at 20 µM;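 active = Hck-Nef kinase inhibition above about 50%, limit read from the data; inactive = inhibition below that limit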;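 also: 0% = DMSO with Hck plus Nef and 100% = Hck alone without Nef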
# p47phox inh: inhibitors of human p47phox binding. P14598. p47phox/p22phox peptide binding, fluorescence polarization, 2 h. inhibition, % at 24.7 µM. actives 0.53% (n = 220,000). AID 1274;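 active = inhibition above about 30%, limit read from the data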;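 also: 0% = p47phox with labelled peptide and 100% = labelled peptide alone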
# Target sequence (P14598 whole entry, looked up): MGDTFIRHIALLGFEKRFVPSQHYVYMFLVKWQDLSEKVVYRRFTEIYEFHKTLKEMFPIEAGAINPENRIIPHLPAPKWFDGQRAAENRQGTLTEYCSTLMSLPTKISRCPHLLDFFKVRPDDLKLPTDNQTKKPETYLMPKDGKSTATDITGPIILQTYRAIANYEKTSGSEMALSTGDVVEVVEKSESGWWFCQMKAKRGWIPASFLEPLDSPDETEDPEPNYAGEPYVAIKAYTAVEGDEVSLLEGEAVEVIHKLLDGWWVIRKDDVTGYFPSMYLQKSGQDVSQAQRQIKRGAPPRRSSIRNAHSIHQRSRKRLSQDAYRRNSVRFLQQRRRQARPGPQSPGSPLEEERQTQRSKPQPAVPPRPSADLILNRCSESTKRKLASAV
# Arbovirus anti: arbovirus infection inhibition; AID 1251; actives 0.37% (n = 200,000); inhibition, % at 10 µM; arbovirus infection cell-based antiviral screen; in the data active = inhibition above about 30%
# RAM network inh: blocks the yeast RAM network; S. cerevisiae dse1pr::URA3 reporter, 5-FOA growth OD615, 2 d; analog-sensitive cbk1-as2 kinase mutant strain; actives 1.8% (n = 190,000); inhibition, % at 50 µM;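 active = inhibition above a set limit, 3 SD over mean compound inhibition, cut at about 8.4% in these data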;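 also: 0% = DMSO-only wells with no growth and 100% = 10 µM 1-NA-PP1 full growth; inhibition rescues growth on 5-FOA so higher OD means more RAM inhibition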
# An asterisk follows results filed as active; x = no result given.
SMILES,Biofilm kill mix,WT yeast gro inh,Hck Nef HTS,p47phox inh,Arbovirus anti,RAM network inh
CCNC(=S)N/N=C/c1sccc1C,4,9,19,1,9,0
Cc1ccc(C(C)C)c(OC(=O)/C=C/c2ccccc2)c1,x,79*,1,-5,4,1
O=C(c1ccccc1)c1ccc(OCCn2cnc3ccccc3c2=O)cc1,x,10,0,-12,9,5
Cc1nc2ccccc2n1/N=C/c1ccc([N+](=O)[O-])s1,9,80*,5,-6,-32,0
CC(C)N(Cc1ccccc1)C(=S)NC1CCCCC1,7,64*,-37,3,11,-1
CC1CCCC(C)N1C(=O)c1cc(-c2ccc(Cl)c(Cl)c2)on1 (centres undefined),x,3,1,-18,-3,11*
COc1cc2ncnc(NCc3ccccc3C)c2cc1OC,x,20,25,-4,2,0
CCCCc1cc(=O)oc2c(C)c(OCc3nn[nH]n3)ccc12,18,x,4,1,x,x
COc1ccc(CCNc2oc(COc3ccc(Br)cc3)nc2C#N)cc1OC,x,22,1,-24,-4,10.0*
COc1ccc(N2CCN(C(=O)c3cccc(Br)c3)CC2)c([N+](=O)[O-])c1,9,36,4,-3,-6,2
CC1CC2=C(C(=O)O1)C(c1ccc(Cl)cc1)Nc1ccccc1N2 (centres undefined),19,4,1,5,-4,1
CNC(=S)N/N=C/C1=CCC2CC1C2(C)C (centres undefined),12,18,9,-11,-4,1
CCC(=O)N1CCN(c2cc(N3CCN(C)CC3)c(F)cc2[N+](=O)[O-])CC1,12,9,1,-6,-8,0
Cc1nn2c(c1-c1ccc(Cl)cc1)N=C(c1ccco1)CC2c1ccccc1 (centres undefined),x,-32,0,-65,-11,6
C=CCn1cnc2c(nnn2-c2ccc(C)c(Cl)c2)c1=O,10,3,-2,-7,-4,3
Cc1cc(C)c2sc(NC(=O)CN3C(=O)CCC3=O)nc2c1,23,x,28,2,x,x
CC(C)N(C(=S)NC1CCCCC1)c1ccccc1,7,59*,21,-10,-2,1
CCCn1c2c(c(O)c(C(=O)Nc3ccc(OC)cc3)c1=O)CCCC2,x,7,1,-21,22,9.2*
C/C(CC(=O)Nc1ccc(Cl)cc1)=N\NC(=O)C(=O)N1CCCCC1,10,-1,15,-6,-13,0
O=C(O)c1nn(CCSc2ccccc2F)c(=O)c2ccccc12,8,x,10,-9,x,x
Cc1cccc(CSCCNC(=S)Nc2ccccc2)c1,8,71*,3,-27,-28,1
COc1cc(NC(=S)NC(=O)c2ccccc2F)ccc1NC(=O)c1cccs1,6,8,25,-2,-3,8
CCCC12CN3CCN(CC(C3)/C1=N\NC(=O)c1ccccc1Cl)C2,4,-3,20,5,6,1
Cc1cc(/C=N/n2cnnc2)c(C)n1-c1ccc(OCc2ccc(Cl)cc2)cc1,x,66*,2,-6,-37,1
COc1cc(OC)c(S(=O)(=O)Nc2ccc(C)cn2)cc1NC(C)=O,-7,14,3,1,0,1
SMILES,Biofilm kill mix,WT yeast gro inh,Hck Nef HTS,p47phox inh,Arbovirus anti,RAM network inh
CC1(C)C2CC=C(/C=N/NC(=S)NCCc3ccccc3)C1C2 (centres undefined),12,66*,4,-15,-13,7
COc1cc(OC)cc(N(C(=O)CNC(=O)c2cccs2)C(C(=O)NCC2CCCO2)c2ccc(OC)c(OC)c2)c1 (centres undefined),8,0,25,3,1,2
Cc1ccc(-c2cc(C(=O)N3CCCC3)no2)cc1,x,-10,6,-27,3,0
CCOC(=O)c1sc(NC(=O)Nc2cccc(Cl)c2)cc1C,19,67*,10,-1,-20,9.0*
CC(C)SC1=NC(C)(C)C=C(/C=C/c2c(Cl)cccc2Cl)N1,x,66*,0,-11,-21,0
Cc1[nH][nH]c(=O)c1C(c1ccc(-c2ccc(F)cc2)o1)c1c(C)[nH][nH]c1=O,24,21,16,-2,-11,-1
CC(=O)Nc1ccc(/C(C)=N/NC(=O)C2CC2c2ccccc2)cc1 (centres undefined),5,4,12,-14,4,1
COc1ccc(C2C3=C(CC(C)(C)CC3=O)Nc3c2c(=O)[nH]c(=O)n3Cc2ccccc2)cc1 (centres undefined),x,1,1,-18,15,9.5*
N#Cc1cc(-c2ccccc2)cnc1Sc1ccccc1,x,33,1,-6,0,9.2*
CCc1cccc(NC(=O)c2cc(S(=O)(=O)N(C)C)ccc2N2CCCC2)c1,9,-19,2,-4,-2,11*
Cc1cccc(Nc2ncccc2C(=O)NCc2cccs2)c1C,x,46,-1,-1,5,3
O=C(Cn1nc(-c2ccc3c(c2)OCCO3)ccc1=O)Nc1cccc(NC(=O)c2ccccn2)c1,11,20,40,-23,-4,4
Cc1ccc(S(=O)(=O)N(CC(=O)NCCC2=CCCCC2)Cc2ccccc2F)cc1,x,61*,-1,-7,-25,8
O=C1c2[nH]nc(-c3ccccc3O)c2C(c2cccc(Cl)c2)N1CC1CCCO1 (centres undefined),x,11,2,-20,25,0
CCSc1nnc(NC(=O)C2CCN(S(=O)(=O)c3c(C)c(C)cc(C)c3C)CC2)s1,14,20,-1,-9,10,5
CCOc1cccc2sc(NN)nc12,13,30,10,6,38*,0
COC(=O)c1ccc(-n2c(C)cc(C(=O)COC(=O)CC3Sc4ccccc4NC3=O)c2C)cc1 (centres undefined),29,41,3,-56,-1,8.8*
O=C(NC(Cc1ccccc1)C(=O)O)/C(=C\c1ccc(F)cc1)NC(=O)c1ccccc1 (centres undefined),x,-5,1,-6,4,0
CCOC(=O)c1c(C)n(-c2ccc(C)cc2)c2ccc(OCC(O)CN3CCN(C)CC3)cc12 (centres undefined),7,92*,24,54*,-34,-1
COC(=O)c1cc(NC(=S)NCc2ccc(Cl)cc2)cc(C(=O)OC)c1,4,28,2,-10,32*,6
O=C1Nc2ccc(Cl)cc2[C@@](C#CC2CC2)(C(F)(F)F)O1,x,82*,x,-2,-22,x
O=Cc1ccnc(-c2ccc(OC(=O)c3ccco3)cc2)n1,-1,-14,48,9,-2,1
CCOc1ccc(N2CC(C(=O)OC)CC2=O)cc1 (centres undefined),x,20,0,4,-2,0
Cc1sc2nc(CN(C(=O)c3cccs3)C3CCCC3)[nH]c(=O)c2c1C,x,7,2,-4,0,2
COc1ccc(C2C(C#N)=C(SC)NC3=C2C(=O)CC(C)(C)C3)cc1 (centres undefined),x,79*,-1,-1,-2,3
CCC(C)n1cnc2c(c1=O)c1nc3ccccc3nc1n2Cc1ccc(OC)cc1 (centres undefined),x,65*,-1,-27,8,2
